Source: the RNAGym collection of RNA variant scans (doi:10.1126/science.aae0568)
Variants at the floor of the assay were thinned out.

B1: tRNA (parent)
chain: GUUCCGUUGGCGUAAUGGUAACGCGUCUCCCUCCUAAGGAGAAGACUGCGGGUUCGAGUCCCGUACGGAACG

Variants of: B1
Assay: yeast fitness relative to wild type (ratio to wild type); higher = fitter; tRNA-Arg(CCU), competitive growth, 37 C, YPD
Procedure, shortened: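 Amplicons of the tRNA-Arg(CCU) gene were sequenced, 100-nucleotide paired-end, from the start population and from each end population of a pooled yeast competition. The competition, in six parallel replicates, lasted 24 hours in YPD at 37°C. Fitness relative to wild type was calculated from changes in genotype frequencies. Genotypes had to have ≥ 100 starting reads, and estimates < 0.5 were set to 0.5.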

Variant | yeast fitness
A14U A65C | 0.611
A14U A65G | 0.559
A14U A65U | 0.639
A14U G17C U28C C30G G41C A42C U47C G50A C62A | ≤ 0.5
A15C C22G | 0.658
A15C C22U | 0.689
A15C A20G G23A C46A C49G A65U A70U | ≤ 0.5
A14U C27A C62G | 0.667
A14U C29A U54A U59A | 0.574
A14U C31G C61G A69G | ≤ 0.5
A14U C24A C30U A37G | ≤ 0.5
A14U U16G U19A | ≤ 0.5
A15C A42C C55G | 0.547
A14U G23A U64A C66A | ≤ 0.5
A14U G17A C22U | ≤ 0.5
A15C A20U C31G | 0.562
A15C A45G C55U | ≤ 0.5
A14U C49G C60A | ≤ 0.5
A15C A21G C22U A57U | ≤ 0.5
A14U C29U A37U A69U | ≤ 0.5
A14U U26G A36G C60A | ≤ 0.5
A15C A65C | 0.713
A15C A65U | 0.841
A14U G18C G25A A70G | ≤ 0.5

Variant | yeast fitness
A14U C33G A42C C49U C55G | ≤ 0.5
A14U C24G A36G G68U | ≤ 0.5
A14U U16A C33G A45C A69U | ≤ 0.5
A15C A20G G51A | ≤ 0.5
A14U C27U C29G C31U C61G | ≤ 0.5
A15C A36G C49U | 0.533
A14U C22G C60G | ≤ 0.5
A14U G17A C22U C33G | 0.567
A15C A37U C66U | 0.584
A14U C30A A43C G63A | ≤ 0.5
A14U C30G C55U | ≤ 0.5
A14U C24A C55G | ≤ 0.5
A14U C55G C61G C66U | ≤ 0.5
A14U C31A C61A | ≤ 0.5
A14U C24U C34U C49G | ≤ 0.5
A14U G63C | ≤ 0.5
A14U G63A | ≤ 0.5
A14U U19A C60G A70G | 0.531
A14U G23A C29G C46A C55G | 0.57
A14U C30U A37G A70G | ≤ 0.5
A14U C27G A57U | 0.527
A14U G48C A70C | ≤ 0.5
A15C C22G A57C G63C C66U | ≤ 0.5
A15C A42G G67U | 0.522

Variant | yeast fitness
A15C A42G G67C | ≤ 0.5
A15C C22U U26G G52A | 0.732
A14U C30U C46U G52C | ≤ 0.5
A15C C24G | 0.557
A14U U16A | 0.667
A14U C24G G41A G44A | ≤ 0.5
A14U G17C A57G | 0.505
A14U C30A C66U A70G | 0.64
A15C C24A U32A C55U | ≤ 0.5
A14U C29G C34G | ≤ 0.5
A15C A20C C55G A70G | ≤ 0.5
A14U U26G A37C | ≤ 0.5
A14U C30A C31G G41C A70U | ≤ 0.5
A14U C24G U26G G56C | ≤ 0.5
A14U G67C | 0.729
A14U G67U | 0.562
A14U C24G C31A A40G G44C C55U | ≤ 0.5
A14U G23A A40U G48C C55U C61G | ≤ 0.5
A15C A21G C27G A69U | ≤ 0.5
A14U C24G G41A G44A U53A | 0.55
A14U C24U C33A G44C U47C | 0.534
A14U U19A C55A C61G | ≤ 0.5
A14U G56A G67A | ≤ 0.5
A15C A43G C46A A70C | ≤ 0.5

Variant | yeast fitness
A15C A20G G23A C46A C49G G50A A65U A70U | ≤ 0.5
A14U C29G C62U | ≤ 0.5
A14U G23U G67C | ≤ 0.5
A15C A36C G38C C55U C66U | ≤ 0.5
A15C C22A G25C U28A A36U U54C A57C | ≤ 0.5
A14U G18A A21U A42G G68A | ≤ 0.5
A15C A21C A45U C61U C66U | ≤ 0.5
A15C A37C C60U G67A | ≤ 0.5
A14U U16C A42U | ≤ 0.5
A14U G51A C61G | 0.602
A14U C30A U32C | ≤ 0.5
A14U G18A U35A A57C C62U | ≤ 0.5
A15C A36U A57U G67A | ≤ 0.5
A15C A42C C55G A70G | 0.72
A14U C24G G58A | 0.561
A14U G58A | 0.629
A14U C24U C33A G44C U47C U64G | ≤ 0.5
A14U U32C U53A C55A | ≤ 0.5
A14U G50U | 0.601
A14U C24U C33G A65U C66U A69C | ≤ 0.5
A14U C34A G48A U59C | 0.541
A14U C24G C27U U54G | ≤ 0.5
A15C A36C G39C | ≤ 0.5
A14U C24G G41A G44A U53A C66U | 0.533

Variant | yeast fitness
A14U G23A C27A G58C C61U | ≤ 0.5
A14U G17A A43U | ≤ 0.5
A15C A42C G48A G50C A65G | 0.561
A14U G18C U35G C49A C60G G68A | ≤ 0.5
A14U G68A | 0.721
A14U G68C | 0.694
A14U A45U U47A | ≤ 0.5
A14U U16G U19A A42G C61G | 0.535
A15C A21G A36G C49U G67U | ≤ 0.5
A15C A21C A40C U59G C60G | ≤ 0.5
A15C A42G A43G | ≤ 0.5
A15C A21U C24A C33A C66A | ≤ 0.5
A15C C24G A45G C55U | ≤ 0.5
A14U G25C A45G A69U | ≤ 0.5
A14U C24G C31A A40G G44C C55U A69U | ≤ 0.5
A14U G23A U28A C30A | ≤ 0.5
A14U C24G A36U | ≤ 0.5
A14U G18C A36G | ≤ 0.5
A15C C22U A42U U47A | 0.511
A15C A20U C31G G48C A65U | ≤ 0.5
A14U C22A A43G G52C | ≤ 0.5
A14U C49U G52A | ≤ 0.5
A14U C24U G48C C62U A70C | ≤ 0.5
A14U G23A | ≤ 0.5

Variant | yeast fitness
A14U G23C | 0.508
A15C A45G U53C | ≤ 0.5
A14U U26A C30U A69C | ≤ 0.5
A14U C33A A42C G52A | 0.515
A14U C30G C33A | 0.529
A14U G38A G58A | ≤ 0.5
A14U C30U U59A | ≤ 0.5
A14U G38C C62A G67C | ≤ 0.5
A14U U47A | 0.575
A14U U19A A36C G63A | 0.586
A14U C60U C62U A70G | ≤ 0.5
A15C A40G A65G | 0.511
A14U A45G U53C A65U | ≤ 0.5
A14U C22U G25A C55G C60U G68C | ≤ 0.5
A14U G68C A70G | ≤ 0.5
A14U U26G C33A A40U A69U | ≤ 0.5
A14U C49U U54C | ≤ 0.5
A14U G17C | 0.514
A15C A21U C24U A57G G67U | 0.542
A14U C24G C46G G52A | ≤ 0.5
A15C A21U A69U | ≤ 0.5
A14U U16A C27G A40U | ≤ 0.5
A14U U19A G23A A43C U47C A57C | ≤ 0.5
A14U G52A G63C G67C A69U | ≤ 0.5

Variant | yeast fitness
A14U C22U | 0.54
A14U U19A C24U C55G A70U | 0.532
A15C C22G G58C C62U | ≤ 0.5
A14U G25A C27U C55G | ≤ 0.5
A14U C60G | ≤ 0.5
A14U C60A | ≤ 0.5
A15C C24G A40U G44A | ≤ 0.5
A15C A45G G68A | ≤ 0.5
A14U G25C C66U | ≤ 0.5
A14U C24G C31A A40G G44C | ≤ 0.5
A14U U19A G23C C29A C66A | 0.549
A15C A21U A36C C49U A69U | ≤ 0.5
A14U U32G G52A G63C | ≤ 0.5
A14U U26A A42G U59G C60U | ≤ 0.5
A15C C22A A70U | ≤ 0.5
A14U C34G C61A | ≤ 0.5
A14U C29U C55U | ≤ 0.5
A14U U47A G67A | ≤ 0.5
A15C A20G G25C C29U U35C A43U | ≤ 0.5
A14U C46G | 0.612
A15C A69U | 0.892
A15C A69C | 0.672
A15C A20G C31U A42C | ≤ 0.5
